Calls of active or inactive are those of the source.
Columns and labels:
Format in all cases: cell-based
[1] = target: T1, Ras guanyl-releasing protein 3 (Homo sapiens) (UniProt Q8IV61); assay: Activation of RasGRP3 (unknown origin) overexpressed in HEK293 cells assessed as protein phosphorylation at T133 at 0.1 to 30 uM after 30 mins by Western blot analysis
T1 sequence (whole entry): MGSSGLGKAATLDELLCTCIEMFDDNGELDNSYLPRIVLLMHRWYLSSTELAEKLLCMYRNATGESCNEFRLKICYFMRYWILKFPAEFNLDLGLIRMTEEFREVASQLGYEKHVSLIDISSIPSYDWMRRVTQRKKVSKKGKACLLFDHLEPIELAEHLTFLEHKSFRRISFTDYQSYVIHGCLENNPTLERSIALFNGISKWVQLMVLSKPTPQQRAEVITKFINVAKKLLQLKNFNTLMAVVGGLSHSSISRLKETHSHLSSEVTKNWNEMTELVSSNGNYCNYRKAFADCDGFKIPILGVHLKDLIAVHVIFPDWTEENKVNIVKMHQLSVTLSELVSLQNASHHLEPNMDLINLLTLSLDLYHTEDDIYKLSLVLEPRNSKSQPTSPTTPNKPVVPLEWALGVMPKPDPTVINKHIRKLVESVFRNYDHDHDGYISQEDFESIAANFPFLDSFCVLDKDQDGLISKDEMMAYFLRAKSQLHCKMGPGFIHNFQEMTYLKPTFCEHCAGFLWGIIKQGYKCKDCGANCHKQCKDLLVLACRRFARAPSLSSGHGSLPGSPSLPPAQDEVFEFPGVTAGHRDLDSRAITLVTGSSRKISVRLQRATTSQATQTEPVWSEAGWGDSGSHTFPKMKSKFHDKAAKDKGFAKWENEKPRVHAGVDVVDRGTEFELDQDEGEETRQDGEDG

[2] = target: Protein kinase C delta type (Homo sapiens) (UniProt Q05655); assay: Activation of PKC-delta in HEK293 cells assessed as protein phosphorylation at S299 at 0.1 to 30 uM after 30 mins by Western blot analysis
[3] = target: Protein kinase C delta type (Homo sapiens) (UniProt Q05655); assay: Activation of PKC-delta in HEK293 cells overexpressing RasGRP3 assessed as protein phosphorylation at S299 at 0.1 to 30 uM after 30 mins by Western blot analysis
[4] = target: T1, Ras guanyl-releasing protein 3 (Homo sapiens); assay: Activation of RasGRP3 (unknown origin) overexpressed in HEK293 cells assessed as ERK1/2 phosphorylation at 0.1 to 30 uM after 30 mins by Western blot analysis
[5] = target: Protein kinase C delta type (Homo sapiens) (UniProt Q05655); assay: Binding affinity to recombinant human GFP-tagged PKC-delta expressed in human LNCAP cells assessed as induction of protein translocation from plasma membrane to internal membrane at 1000 nM after 2 to 10 mins by confocal microscopic analysis
Outline: (§1)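 Human GFP-PKCδ or GFP-RasGRP3 is expressed transiently in LNCaP cells, which were plated at 80,000 cells/ml, transfected after 48 h and imaged live 24 h after transfection. Cells are treated with ligand ([…]) or PMA (1000 nM). Confocal images (488 nm excitation, 500–530 nm emission) are taken every 30 s for 30 min. Representative images, n = 3–6.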

[6] = target: T1, Ras guanyl-releasing protein 3 (Homo sapiens); assay: Binding affinity to recombinant human GFP-tagged RasGRP3 expressed in human LNCAP cells assessed as induction of protein translocation from plasma membrane to internal membrane at 1000 nM after 2 to 10 mins by confocal microscopic analysis; outline: as §1

Measured: Activity

Chain of Protein kinase C delta type (Homo sapiens) (Q05655 whole entry, looked up): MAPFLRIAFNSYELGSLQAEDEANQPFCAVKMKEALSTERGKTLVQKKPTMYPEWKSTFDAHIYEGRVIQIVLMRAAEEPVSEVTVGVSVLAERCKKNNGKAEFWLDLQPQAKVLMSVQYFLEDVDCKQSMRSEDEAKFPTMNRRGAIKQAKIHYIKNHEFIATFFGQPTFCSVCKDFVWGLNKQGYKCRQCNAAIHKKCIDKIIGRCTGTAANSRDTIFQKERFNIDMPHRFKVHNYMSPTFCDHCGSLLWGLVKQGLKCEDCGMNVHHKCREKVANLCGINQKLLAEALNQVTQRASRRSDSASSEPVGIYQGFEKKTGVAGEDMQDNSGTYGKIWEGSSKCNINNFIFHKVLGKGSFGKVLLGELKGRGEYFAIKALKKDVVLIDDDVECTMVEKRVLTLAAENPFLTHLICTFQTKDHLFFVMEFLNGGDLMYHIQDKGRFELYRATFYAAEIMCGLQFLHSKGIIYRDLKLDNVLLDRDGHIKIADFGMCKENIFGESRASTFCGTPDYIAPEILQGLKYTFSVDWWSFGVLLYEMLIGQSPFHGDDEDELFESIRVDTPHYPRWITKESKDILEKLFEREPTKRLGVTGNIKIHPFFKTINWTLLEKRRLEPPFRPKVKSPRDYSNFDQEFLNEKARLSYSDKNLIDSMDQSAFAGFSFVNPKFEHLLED

CCCCCCCCCCCCCC(=O)O[C@@H]1[C@@H](C)[C@@]2(O)[C@@H](C=C(CO)C[C@]3(O)C(=O)C(C)=C[C@@H]23)[C@@H]2C(C)(C)[C@]12OC(C)=O
active: all assays above

CCCC(=O)O[C@@H]1[C@@H](C)[C@@]2(O)[C@@H](C=C(CO)C[C@]3(O)C(=O)C(C)=C[C@@H]23)[C@@H]2C(C)(C)[C@]12OC(=O)CCC
active: [5] | [6]

Reference: ChEMBL document CHEMBL3286272, “Synthesis, biological, and biophysical studies of DAG-indololactones designed as selective activators of RasGRP” (Bioorg Med Chem, 2014)
